T cruzi growth-1 = T. cruzi proliferation inhibition; T. cruzi beta-gal in NIH3T3, GalScreen luminescence, 90 h; inhibition, % at 8.34 µM; 77,000 compounds, 5.9% hits;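 active = mean inhibition above about 93%, with at least 55% of replicates each passing it, limit read from the data, passing the limit was not always enough; inconclusive = only one of those two conditions holds; inactive = neither condition holds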
KDM4C inh = KDM4C (human) demethylase inhibition | Q9H3R0 | GST-KDM4C 2-372, H3K9me3 peptide, LANCE TR-FRET | inhibition, % at 12.5 µM | 96,000 compounds, 0.15% hits | AID 720574;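 active = mean replicate inhibition above about 25%, with at least 55% of replicates also reaching it, limit read from the data, passing the limit was not always enough; inconclusive = only one of those two conditions met; inactive = neither condition met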
Target sequence (Q9H3R0 2-372 limits assumed): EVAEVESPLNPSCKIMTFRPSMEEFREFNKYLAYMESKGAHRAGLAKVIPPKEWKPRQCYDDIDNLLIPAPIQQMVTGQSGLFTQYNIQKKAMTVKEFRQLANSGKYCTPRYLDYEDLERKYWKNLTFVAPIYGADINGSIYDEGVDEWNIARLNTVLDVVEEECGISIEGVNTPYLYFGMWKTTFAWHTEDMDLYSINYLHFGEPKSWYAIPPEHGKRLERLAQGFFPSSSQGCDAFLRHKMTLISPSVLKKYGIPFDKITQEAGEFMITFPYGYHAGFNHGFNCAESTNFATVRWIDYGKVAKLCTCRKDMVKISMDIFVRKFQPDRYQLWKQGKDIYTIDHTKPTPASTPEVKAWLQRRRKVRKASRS
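Material: GST-tagged GASC-1 (JMJD2C) catalytic fragment, aa 2-372. Input: enzyme final amount 10 nM. Medium: HEPES buffer, pH 7.5, plus ascorbate. Reagent: H3K9me3 peptide substrate, Fe(II), 2-oxoglutarate. Doses: single dose. Times: reaction 30 min RT, detection step 1 h RT. Measured by: LANCE TR-FRET. Evaluation: Fall in 671/618 emission ratio as inhibition.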
IDH1 R132H inh = inhibitors of human IDH1 R132H | inhibition, % at 10 µM | O75874 | 70,000 compounds, 0.18% hits | IDH1 R132H reductase, diaphorase/resazurin fluorescence, 60 min; in the data active = inhibition above about 34%; inconclusive = no clear call, values can overlap the other calls; inactive = below about 11%;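 also: 0% = DMSO and 100% = no enzyme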
T cruzi growth-2 = blocks T. cruzi growth in NIH3T3 host cells | shares compounds with T cruzi growth-1 | T. cruzi beta-gal in NIH3T3, GalScreen luminescence, 90 h | inhibition, % at 8.35 µM | 5,600 compounds, 72% hits | AID 651739;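 active = mean replicate inhibition above about 95% and at least 55% of replicates individually reaching it, limit read from the data; inconclusive = only one of the two criteria is met; inactive = neither criterion is met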
T cruzi growth-3 = inhibitors of T. cruzi proliferation. shares compounds with T cruzi growth-1. inhibition, % at 2.09 µM. AID 651740. T. cruzi beta-gal in NIH3T3, GalScreen luminescence, 90 h. 5,600 compounds, 21% hits;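 active = mean inhibition above about 95%, with at least 55% of replicates also reaching it, limit read from the data; inconclusive = meets just one of the two conditions; inactive = meets neither condition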;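 also: plate controls were neutral control median for no effect and positive control median for full effect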
NIH3T3 tox = kills mouse NIH/3T3 fibroblasts; NIH/3T3 viability, CellTiter-Glo ATP luminescence, 90 h; shares compounds with T cruzi growth-1; 5,600 compounds, 14% hits; cytotoxicity (signal decrease), % at 8.35 µM; AID 651742;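 active = mean signal decrease across replicates above about 35% based on untreated-well scatter, with enough replicates individually passing, limit read from the data; inconclusive = no rule stated though some were filed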;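 also: 0% = median of neutral control wells and 100% = median of positive control wells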
NIH3T3 tox 2 = kills mouse NIH/3T3 fibroblasts; shares compounds with T cruzi growth-1; NIH/3T3 viability, CellTiter-Glo ATP luminescence, 90 h; inhibition, % at 24.9 µM; 5,600 compounds, 56% hits; AID 651744;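 active = mean loss of cell viability signal at or above a set limit, and enough replicates individually reaching it; inconclusive = meets only the mean limit or only the replicate share; inactive = meets neither condition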;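 also: 0% = median of neutral control wells and 100% = median of positive control wells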
* marks the source's active call; other numbers are inactive results; ? = inconclusive; nt = no result shown. Many of the other results were omitted from the sample, so hits are more common in it than they were.

SMILES	T cruzi growth-1	KDM4C inh	IDH1 R132H inh	T cruzi growth-2	T cruzi growth-3	NIH3T3 tox	NIH3T3 tox 2
O=C(C1CC1)N1CC[C@@H]2[C@@H](CO)Nc3ccc(-c4cccc(F)c4)cc3[C@@H]21	109*	2	nt	101*	83	-1	26*
COC(=O)CN(c1cccc(C)c1)S(=O)(=O)c1ccc(Cl)c(Cl)c1	nt	nt	-1	nt	nt	nt	nt
COc1ccc(-c2ccc3c(c2)O[C@@H](CN(C)Cc2cccnc2)[C@@H](C)CN([C@@H](C)CO)S3(=O)=O)cc1	nt	0	2	nt	nt	nt	nt
Cc1ccc(S(=O)(=O)N2C[C@@H](O)COC[C@@H]3O[C@@H](CC(=O)N[C@@H]4CCN(Cc5ccccc5)C4)CC[C@H]32)cc1	63	-1	nt	nt	nt	nt	nt
CCS(=O)(=O)Nc1ccc2c(c1)C(=O)N(C)[C@H]1CC[C@H](CC(=O)Nc3ccccc3C)O[C@@H]1CO2	nt	1	nt	nt	nt	nt	nt
CCOc1ccccc1NC(=O)c1ccsc1NC(=O)c1ccoc1C	nt	nt	0	nt	nt	nt	nt
CC1CCc2c(sc(NC(=O)c3cc(-c4cccnc4)nc4ccc(Cl)cc34)c2C(N)=O)C1 (centres undefined)	nt	nt	0	nt	nt	nt	nt
CCc1cnc(N2[C@H](C#N)[C@@H](c3ccc(-c4cccc(F)c4)cc3)[C@@H]2CO)s1	?	-2	nt	104*	52	-4	100*
COCC#Cc1ccc([C@@H]2[C@H]3CN(Cc4cccnc4)CCCCN3[C@H]2CO)cc1	90	0	nt	nt	nt	nt	nt
Cc1ccc(S(=O)(=O)N(C)C[C@H]2Oc3c(NC(=O)C4CCCCC4)cccc3C(=O)N([C@@H](C)CO)C[C@H]2C)cc1	75	nt	0	nt	nt	nt	nt
COc1ccc(-c2ccc3n(c2=O)C[C@@H]2[C@@H](CO)[C@H](C(=O)N(C)C)N(CC4CC4)[C@H]32)cc1	103*	28*	nt	22	9	-3	19
Cc1noc(C)c1C(=O)NCc1ccccn1	nt	nt	1	nt	nt	nt	nt
CO[C@H]1CN(C)C(=O)c2cc(NS(=O)(=O)c3cccc(F)c3)ccc2OC[C@@H](C)N(Cc2cc(F)ccc2F)C[C@@H]1C	112*	-1	0	110*	26	-7	13
COc1cccc(CN2CCCCN3[C@H](C2)[C@@H](c2ccc(C#Cc4cccnc4)cc2)[C@@H]3CO)c1	117*	0	nt	94	102*	26	104*
Cc1ccc(-c2ccc3c(c2)O[C@H](CN(C)Cc2ccc(F)cc2)[C@H](C)CN([C@@H](C)CO)S3(=O)=O)cc1	97*	-1	1	106*	?	19	69*
COc1ccc([N+](=O)[O-])cc1NC(=O)CN(c1ccccc1F)S(C)(=O)=O	nt	nt	1	nt	nt	nt	nt
COc1ccc(CCNC(=S)N2CCN(C(=O)c3ccco3)CC2)cc1OC	nt	nt	-1	nt	nt	nt	nt
CC(Oc1ccc(C(C)(C)C)cc1)C(=O)NCc1ccco1 (centres undefined)	nt	nt	3	nt	nt	nt	nt
Cc1ccc(-c2ccc([C@@H]3[C@H]4CN(S(=O)(=O)c5cccc(C)c5)CCCCN4[C@H]3CO)cc2)cc1	?	nt	nt	104*	83	21	46*
C[C@@H]1CN([C@@H](C)CO)S(=O)(=O)c2ccc(Br)cc2O[C@@H]1CN(C)Cc1cccnc1	112*	1	0	107*	80	11	13
N#C[C@@H]1[C@@H](c2ccc(-c3ccc(F)cc3)cc2)[C@H](CO)N1c1nc(-c2ccccc2)cs1	103*	-4	nt	107*	71	11	25
CCCNC(=O)N1C[C@@H](C)[C@H](OC)CN(C)C(=O)c2ccc(NC(C)=O)cc2OC[C@@H]1C	nt	1	nt	nt	nt	nt	nt
C[C@@H]1CCCCO[C@H](CN(C)CC2CCCCC2)[C@H](C)CN([C@@H](C)CO)C(=O)c2cc(NC(=O)c3ccccc3)ccc2O1	115	0	nt	nt	nt	nt	nt
C[C@H](CO)N1C[C@H](C)[C@@H](CN(C)C(=O)Nc2cccc3ccccc23)Oc2ccc(NC(=O)C3CCCCC3)cc2C1=O	3	-1	nt	nt	nt	nt	nt
CC=Cc1ccc2n(c1=O)C[C@@H]1[C@@H](CO)[C@H](C(=O)NCC3CC3)N(CCC(F)(F)F)[C@H]21 (mixture of isomers)	111*	5	nt	-47	3	-10	6
SMILES	T cruzi growth-1	KDM4C inh	IDH1 R132H inh	T cruzi growth-2	T cruzi growth-3	NIH3T3 tox	NIH3T3 tox 2
C[C@@H]1CCCCO[C@@H](CN(C)C(=O)Nc2ccc3c(c2)OCO3)[C@H](C)CN([C@@H](C)CO)C(=O)c2cc(NC(=O)NC3CCCCC3)ccc2O1	52	-1	nt	nt	nt	nt	nt
C[C@H](O)c1nc2ccccc2c(=O)[nH]1	nt	nt	0	nt	nt	nt	nt
Cc1sc2ncnc(SCC(=O)c3ccc4ccccc4c3)c2c1C	nt	nt	0	nt	nt	nt	nt
Cc1c(Cl)c(C(F)(F)F)nn1CC(=O)Nc1ccc(C#N)cc1	nt	nt	0	nt	nt	nt	nt
C[C@@H]1CN([C@@H](C)CO)C(=O)c2cc(NS(=O)(=O)c3ccc(Cl)cc3)ccc2O[C@@H](C)CCCCO[C@H]1CN(C)C(=O)C1CCCCC1	53	1	nt	nt	nt	nt	nt
C[C@@H]1CN([C@H](C)CO)C(=O)c2cc(NS(=O)(=O)c3ccc(Cl)cc3)ccc2O[C@@H](C)CCCCO[C@@H]1CN(C)C(=O)C1CCCCC1	?	-1	1	100*	76	9	80*
C[C@@H]1CN([C@@H](C)CO)C(=O)c2cc(C#CC3CCCC3)cnc2O[C@H]1CN(C)S(=O)(=O)c1cccc(F)c1	115*	2	0	103*	92	27	86*
C[C@@H]1CCCCO[C@@H](CN(C)C(=O)Nc2cccc3ccccc23)[C@@H](C)CN([C@H](C)CO)C(=O)c2cc(NS(=O)(=O)c3ccc(F)cc3)ccc2O1	-4	-1	1	nt	nt	nt	nt
O=C(NCCN1CCOCC1)C1COc2ccccc2O1 (centres undefined)	nt	nt	0	nt	nt	nt	nt
COc1ccccc1S(=O)(=O)N1CC[C@H]2[C@H](CO)Nc3ccc(-c4ccccc4F)cc3[C@H]21	88	0	nt	nt	nt	nt	nt
OC[C@@H]1[C@H](c2ccc(-c3ccc(F)cc3)cc2)[C@@H]2CN(Cc3ccncc3)CCCCN12	98*	6	nt	106*	45	37*	103*
Cn1cnc(S(=O)(=O)N2CCCCN3[C@H](CO)[C@H](c4ccc(-c5ccccc5F)cc4)[C@H]3C2)c1	46	4	nt	nt	nt	nt	nt
C[C@@H]1CN([C@H](C)CO)C(=O)Cc2cc(N(C)C)ccc2O[C@@H]1CN(C)S(=O)(=O)c1ccc(Cl)cc1	nt	-2	nt	nt	nt	nt	nt
C=C(C(=O)O)C1CCC2(C)CCC(O)C2(C(C)=O)C1 (centres undefined)	nt	nt	1	nt	nt	nt	nt
N#Cc1ccc(-c2ccc3c(c2)[C@H]2[C@H](CCN2Cc2ccc4c(c2)OCO4)[C@H](CO)N3)cc1	?	0	nt	106*	69	-6	105*
O=C(CSc1nnc(-c2ccc(Br)cc2)o1)c1ccc([N+](=O)[O-])cc1	nt	nt	0	nt	nt	nt	nt
COc1cccc(S(=O)(=O)N2CCCCN3[C@H](CO)[C@H](c4ccc(-c5cncnc5)cc4)[C@@H]3C2)c1	36	3	nt	nt	nt	nt	nt
